Source: ChEMBL document CHEMBL3045981, “Synthesis and insecticidal activities of novel N-sulfenyl-N'-tert-butyl-N,N'-diacylhydrazines. 2. N-substituted phenoxysulfenate derivatives” (2008)
Converted amounts (≈) assume the structure as drawn.

How the values were obtained:
Type in all cases: functional
Mythimna separata [1] = experiment: Stomach toxicity against Mythimna separata (Oriental armyworm) fourth-instar larvae reared on compound pre-treated corn leaves assessed as insect mortality at 5 mg/kg measured 4 days post compound treatment
Mythimna separata [2] = experiment: Stomach toxicity against Mythimna separata (Oriental armyworm) fourth-instar larvae reared on compound pre-treated corn leaves assessed as insect mortality at 2.5 mg/kg measured 4 days post compound treatment
Mythimna separata [3] = experiment: Stomach toxicity against Mythimna separata (Oriental armyworm) fourth-instar larvae reared on compound pre-treated corn leaves assessed as insect mortality at 25 mg/kg measured 4 days post compound treatment
Mythimna separata [4] = experiment: Stomach toxicity against Mythimna separata (Oriental armyworm) fourth-instar larvae reared on compound pre-treated corn leaves assessed as insect mortality at 10 mg/kg measured 4 days post compound treatment
Mythimna separata [5] = experiment: Stomach toxicity against Mythimna separata (Oriental armyworm) fourth-instar larvae reared on compound pre-treated corn leaves assessed as insect mortality at 50 mg/kg measured 4 days post compound treatment
Spodoptera litura [6] = experiment: Stomach toxicity against Spodoptera litura third-instar larvae reared on compound pre-treated cabbage leaves assessed as insect mortality measured 3 days post compound treatment
Outline: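 Leaf-dip: cabbage leaf discs (5 cm × 3 cm) dipped 3 s in test solution, air-dried, placed singly in 80 cm³ boxes. Five third-instar larvae per disc. Water- and acetone-treated leaves as controls. Held at 25 ± 1 °C. Mortality scored on a dead/alive basis 3 days after treatment and Abbott-corrected.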

Ostrinia furnacalis = experiment: Contact toxicity against Ostrinia furnacalis (Asian corn borer) fourth-instar larvae exposed to compound on thoracic tergite region assessed as insect mortality measured 48 hr post compound treatment
Outline: (§1)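 Topical application: each fourth-instar larva received 1 µL of acetone dilution on the thoracic tergite via automatic microapplicator; five to seven concentrations. Acetone-only control. Usually 40 insects per dose, four replicates. Larvae returned to standard rearing at 25 ± 1 °C. Mortality read 48 h after treatment, Abbott-corrected, and LD50 (median lethal dose) derived.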

Helicoverpa armigera = experiment: Contact toxicity against Helicoverpa armigerafourth-instar larvae exposed to compound on thoracic tergite region assessed as insect mortality measured 48 hr post compound treatment; outline: as §1
Spodoptera litura [7] = experiment: Contact toxicity against Spodoptera litura fourth-instar larvae exposed to compound on thoracic tergite region assessed as insect mortality measured 48 hr post compound treatment; outline: as §1

Row | Compound | mortality at 5 mg/kg (Mythimna separata [1]) [%] | mortality at 2.5 mg/kg (Mythimna separata [2]) [%] | further results
1 | CCc1ccc(C(=O)N(N(SOc2ccc(C)cc2)C(=O)c2cc(C)cc(C)c2)C(C)(C)C)cc1 | 100 | 30 | 
2 | CCc1ccc(C(=O)N(N(SOc2ccc(C)c(C)c2)C(=O)c2cc(C)cc(C)c2)C(C)(C)C)cc1 | 70 | 10 | 
3 | CCc1ccc(C(=O)N(N(SOc2ccccc2OC)C(=O)c2cc(C)cc(C)c2)C(C)(C)C)cc1 | 90 | 80 | 
4 | CCc1ccc(C(=O)N(N(SOc2cccc(OC)c2)C(=O)c2cc(C)cc(C)c2)C(C)(C)C)cc1 | 100 | 50 | 
5 | CCc1ccc(C(=O)N(N(SOc2ccc(OC)cc2)C(=O)c2cc(C)cc(C)c2)C(C)(C)C)cc1 | 100 | 80 | 
6 | CCc1ccc(C(=O)N(N(SOc2ccccc2C(=O)OC)C(=O)c2cc(C)cc(C)c2)C(C)(C)C)cc1 | 100 | 60 | 
7 | CCc1ccc(C(=O)N(N(SOc2cccc(C(=O)OC)c2)C(=O)c2cc(C)cc(C)c2)C(C)(C)C)cc1 | 90 | 80 | 
8 | CCc1ccc(C(=O)N(N(SOc2ccc(C(=O)OC)cc2)C(=O)c2cc(C)cc(C)c2)C(C)(C)C)cc1 | 100 | 100 | 
9 | CCc1ccc(C(=O)N(N(SOc2ccc(-c3ccccc3)cc2)C(=O)c2cc(C)cc(C)c2)C(C)(C)C)cc1 | 100 | 90 | 
10 | Cc1cc(C)cc(C(=O)N(N(SOc2ccc(Cl)cc2)C(=O)c2ccc3c(c2C)OC(C)C3)C(C)(C)C)c1 (stereo not drawn) | 100 | 90 | 
11 | COc1cccc(C(=O)N(N(SOc2ccc(Cl)cc2)C(=O)c2cc(C)cc(C)c2)C(C)(C)C)c1C | 100 | 100 | 
12 | CC(C)(C)N(C(=O)c1ccc(Cl)cc1)N(SOc1ccc(Cl)cc1)C(=O)c1ccccc1 | 30 | 0 | mortality at 25 mg/kg (Mythimna separata [3]): 100%; mortality at 10 mg/kg (Mythimna separata [4]): 100%
13 | CC(C)(C)N(C(=O)c1ccccc1)N(SOc1ccccc1)C(=O)c1ccccc1 |  |  | mortality at 50 mg/kg (Mythimna separata [5]): 100%; mortality at 25 mg/kg (Mythimna separata [3]): 100%; mortality at 10 mg/kg (Mythimna separata [4]): 0%
14 | CC(C)(C)N(C(=O)c1ccccc1)N(SOc1ccc(Cl)cc1)C(=O)c1ccccc1 |  |  | mortality at 50 mg/kg (Mythimna separata [5]): 100%; mortality at 25 mg/kg (Mythimna separata [3]): 100%; mortality at 10 mg/kg (Mythimna separata [4]): 0%
15 | Cc1ccc(OSN(C(=O)c2ccccc2)N(C(=O)c2ccccc2)C(C)(C)C)cc1 |  |  | mortality at 50 mg/kg (Mythimna separata [5]): 100%; mortality at 25 mg/kg (Mythimna separata [3]): 80%; mortality at 10 mg/kg (Mythimna separata [4]): 10%
16 | CCc1ccc(C(=O)N(N(SOc2ccccc2)C(=O)c2cc(C)cc(C)c2)C(C)(C)C)cc1 | 90 | 70 | mortality at 50 mg/kg (Mythimna separata [5]): 100%; mortality at 25 mg/kg (Mythimna separata [3]): 100%; mortality at 10 mg/kg (Mythimna separata [4]): 100%
17 | CCc1ccc(C(=O)N(N(SOc2ccccc2Br)C(=O)c2cc(C)cc(C)c2)C(C)(C)C)cc1 | 100 | 30 | 
18 | CCc1ccc(C(=O)N(N(SOc2ccc(Br)cc2)C(=O)c2cc(C)cc(C)c2)C(C)(C)C)cc1 | 100 | 50 | 
19 | CCc1ccc(C(=O)N(N(SOc2ccccc2Cl)C(=O)c2cc(C)cc(C)c2)C(C)(C)C)cc1 | 95 | 80 | 
20 | CCc1ccc(C(=O)N(N(SOc2cccc(Cl)c2)C(=O)c2cc(C)cc(C)c2)C(C)(C)C)cc1 | 90 | 80 | 
21 | CCc1ccc(C(=O)N(N(SOc2ccc(Cl)cc2Cl)C(=O)c2cc(C)cc(C)c2)C(C)(C)C)cc1 | 90 | 40 | 
22 | CCc1ccc(C(=O)N(N(SOc2c(Cl)cc(Cl)cc2Cl)C(=O)c2cc(C)cc(C)c2)C(C)(C)C)cc1 | 90 | 50 | 
23 | CCc1ccc(C(=O)N(N(SOc2ccccc2C)C(=O)c2cc(C)cc(C)c2)C(C)(C)C)cc1 | 100 | 60 | 
24 | CCc1ccc(C(=O)N(N(SOc2cccc(C)c2)C(=O)c2cc(C)cc(C)c2)C(C)(C)C)cc1 | 95 | 70 | 
25 | Cc1cc(C)cc(C(=O)N(NC(=O)c2ccc3c(c2C)OC(C)C3)C(C)(C)C)c1 (stereo not drawn) [FUXIAN] | 100 | 90 | 
26 | CC(C)(C)N(NC(=O)c1ccc(Cl)cc1)C(=O)c1ccccc1 [HALOFENOZIDE] | 70 | 10 | mortality at 50 mg/kg (Mythimna separata [5]): 100%
27 | COc1cccc(C(=O)NN(C(=O)c2cc(C)cc(C)c2)C(C)(C)C)c1C [METHOXYFENOZIDE] | 100 | 100 | 
28 | CC(C)(C)N(NC(=O)c1ccccc1)C(=O)c1ccccc1 [RH-5849] |  |  | mortality at 50 mg/kg (Mythimna separata [5]): 100%; mortality at 25 mg/kg (Mythimna separata [3]): 70%; mortality at 10 mg/kg (Mythimna separata [4]): 0%
29 | CCc1ccc(C(=O)NN(C(=O)c2cc(C)cc(C)c2)C(C)(C)C)cc1 [TEBUFENOZIDE] | 95 | 55 | LC50 (Spodoptera litura [6]): 11.2 µg/mL (≈ 31.7 µM); LD50 (Ostrinia furnacalis): 59.4 mg/kg; LD50 (Helicoverpa armigera): 1310 mg/kg; LD50 (Spodoptera litura [7]): 527 mg/kg; mortality at 10 mg/kg (Mythimna separata [4]): 100%
